Test results as given in ChEMBL document CHEMBL1137577, “Inhibitors of the interaction of a thyroid hormone receptor and coactivators: preliminary structure-activity relationships” (J Med Chem, 2007).
≈ marks a conversion by molar mass, not a printed value. Where “and” joins values, the source holds several entries; their conditions need not be identical. Equal values may be shown once.

Key:
[1] = biological target: T1, Thyroid hormone receptor alpha (Homo sapiens, UniProt P10827); assay: Displacement of labeled SRC2-2 from human TRalpha by FP assay
T1 sequence (P10827 whole entry): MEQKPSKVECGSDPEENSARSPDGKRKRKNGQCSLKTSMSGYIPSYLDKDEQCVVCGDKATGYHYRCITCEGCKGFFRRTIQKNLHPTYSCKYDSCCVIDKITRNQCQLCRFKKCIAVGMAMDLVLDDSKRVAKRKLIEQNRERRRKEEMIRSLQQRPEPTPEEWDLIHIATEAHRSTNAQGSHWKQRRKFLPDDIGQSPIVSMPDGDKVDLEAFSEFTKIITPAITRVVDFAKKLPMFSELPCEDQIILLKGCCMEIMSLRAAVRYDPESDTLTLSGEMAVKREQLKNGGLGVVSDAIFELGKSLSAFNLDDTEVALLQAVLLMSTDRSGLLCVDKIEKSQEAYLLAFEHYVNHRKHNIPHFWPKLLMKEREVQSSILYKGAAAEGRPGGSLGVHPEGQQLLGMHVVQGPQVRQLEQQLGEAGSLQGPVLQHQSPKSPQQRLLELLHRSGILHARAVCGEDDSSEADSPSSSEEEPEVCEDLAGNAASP

ARO = assay: Cytotoxicity against human ARO cells after 48 hrs by MTS assay; assay type: functional; settings: read-out: LD50 (the source's name)
U2OS = assay: Cytotoxicity against human U2OS cells after 48 hrs by MTS assay; assay type: functional; settings: read-out: LD50 (the source's name)
[2] = biological target: T2, Thyroid hormone receptor beta (Homo sapiens, UniProt P10828); assay: Displacement of labeled SRC2-2 from human TRbeta expressed in BL21 (DE3) cells FP assay; assay type: cell-based
T2 sequence (P10828 whole entry): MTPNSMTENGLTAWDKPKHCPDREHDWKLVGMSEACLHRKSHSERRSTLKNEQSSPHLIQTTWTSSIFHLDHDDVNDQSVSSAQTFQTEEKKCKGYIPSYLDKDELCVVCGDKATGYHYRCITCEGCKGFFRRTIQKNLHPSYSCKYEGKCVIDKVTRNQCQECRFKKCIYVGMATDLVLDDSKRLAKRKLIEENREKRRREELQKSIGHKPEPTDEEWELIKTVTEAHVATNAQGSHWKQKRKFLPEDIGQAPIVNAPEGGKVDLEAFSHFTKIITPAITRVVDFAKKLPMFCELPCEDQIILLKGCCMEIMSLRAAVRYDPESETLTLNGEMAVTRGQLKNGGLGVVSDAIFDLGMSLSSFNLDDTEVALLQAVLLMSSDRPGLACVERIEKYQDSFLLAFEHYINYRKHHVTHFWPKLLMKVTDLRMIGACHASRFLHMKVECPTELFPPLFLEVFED
How it was run: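 Competitive fluorescence polarization. Assay liquid was PBS containing 5% DMSO. For TRβ, hTRβ1 LBD (His6, T209-D461) was expressed in BL21 (DE3).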

physchem = settings: PBS
[3] = Permeability across artificial membrane at pH 7.4 by PAMPA assay

SMILES | IC50 [1] | CC50 (ARO; Homo sapiens, ARO, 48 h) [µM] | CC50 (U2OS; Homo sapiens, U2OS, 48 h) [µM] | IC50 [2] [µM] | solubility (physchem) [µM] | Papp [3] [nm/s] | permeability [3] | CC50 (ARO) | CC50 (U2OS) [µM]
C=CC(=O)c1ccc(CCCCC)cc1 | 60.9 µM | 20 | 22.7 | 33.9 | – | – | – | – | –
CCCCCCc1ccc(C(=O)CCN(C)CCc2ccccc2)cc1 | 3.6 µM | 2.5 | 18.4 | 1.5 | 15 (≈ 5.27 µg/mL) | – | – | – | –
CCCCCCc1ccc(NC(=O)/C=C/c2ccccc2)cc1 | > 100 µM | – | – | > 100 | – | – | – | – | –
C=C(CC(=O)Nc1ccc(CCCCCC)cc1)C(=O)O | > 100 µM | 183 | 124 | > 100 | 286 (≈ 82.8 µg/mL) | 570 | – | – | –
C#CC(=O)Nc1ccc(CCCCCC)cc1 | 68.9 µM | 8 | 17.1 | 35.1 | 60 (≈ 13.8 µg/mL) | 6210 | – | – | –
CCCCCCc1ccc(NC(=O)/C=C\C(=O)O)cc1 | 17.5 µM | > 200 | 148 | 20.3 | 418 (≈ 115 µg/mL) | – | – | – | –
CCCCCCc1ccc(C(=O)CCN(C)CCO)cc1 | 3 µM | 13.2 | 13.2 | 1.6 | 97 (≈ 28.3 µg/mL) | – | – | – | –
CCCCCCc1ccc(C(=O)CCN(C)C)cc1 | […] | – | – | 4.3 | – | – | – | – | –
CCCCCCc1ccc(C(=O)CCN(C(C)C)C(C)C)cc1 | 4.1 µM | 15.4 | 20.7 | 2 | 55 (≈ 17.5 µg/mL) | – | – | – | –
CCCCCCc1ccc(C(=O)CCN2CCOCC2)cc1 | 4.1 µM | 7.2 | 20.8 | 2.7 | 110 (≈ 33.4 µg/mL) | – | 1210 10^-6 cm/s | – | –
CCCCCCc1ccc(C(=O)CCN2CCC(C(=O)OC)CC2)cc1 | 6.3 µM | 8.2 | 19.7 | 3.9 | 27 (≈ 9.71 µg/mL) | 1450 | – | – | –
CCCCCCc1ccc(C(=O)CCN(C)Cc2ccco2)cc1 | 22.6 µM | – | – | 12.1 | – | – | – | – | –
CCCCCCc1ccc(C(=O)CCCBr)cc1 | > 100 µM | 28.7 | 25.3 | > 100 | 26 (≈ 8.09 µg/mL) | 580 | – | – | –
C#CC(=O)Oc1ccc(CCCCCC)cc1 | 16.7 µM | 7.9 | 13.9 | 6.2 | 18 (≈ 4.15 µg/mL) | 210 | – | – | –
CCCCCCc1ccc(C(=O)CCl)cc1 | 47.7 µM | – | – | 23.1 | – | – | – | – | –
CCCCCCc1ccc(C(=O)CF)cc1 | > 100 µM | 2.4 | 69 | > 100 | 95 (≈ 21.1 µg/mL) | – | – | – | –
CCCCCCc1ccc(C(=O)C2CO2)cc1 (centres undefined) | 47.7 µM | > 200 | 58 | 23.1 | 204 (≈ 47.4 µg/mL) | – | 1117 10^-6 cm/s | – | –
C=CC(=O)c1ccc(CCCCCCC)cc1 | 23 µM | 69.2 | 36.7 | 10.5 | – | – | – | – | –
C=CC(=O)c1ccc(CCCCCCCC)cc1 | 21.4 µM | 111 | 50.5 | 11.4 | – | – | – | – | –
C=CC(=O)Oc1ccc(CCCCC)cc1 | > 100 µM | 21.2 | 36.5 | 55.8 | – | – | – | – | –
C=CC(=O)Oc1ccccc1CCCCCC | 39.1 µM | 14.6 | 19.4 | 8.2 | – | – | – | – | –

SMILES | IC50 [1] | CC50 (ARO; Homo sapiens, ARO, 48 h) [µM] | CC50 (U2OS; Homo sapiens, U2OS, 48 h) [µM] | IC50 [2] [µM] | solubility (physchem) [µM] | Papp [3] [nm/s] | permeability [3] | CC50 (ARO) | CC50 (U2OS) [µM]
C=CC(=O)c1ccc(CCCCCC)cc1 | 28.1 µM and 45.2 µM | – | 10.1 | – | 36 (≈ 7.79 µg/mL) | 380 | – | 4.5 µM and 29.5 µM | 18.8
CCCCCCc1ccc(C(=O)/C=C\C(=O)O)cc1 | 19.2 µM | 5.5 | 57.4 | 17.7 | 252 (≈ 65.6 µg/mL) | 660 | – | – | –
C=C(C)C(=O)c1ccc(CCCCCCC)cc1 | 52.9 µM | 10.7 | 18.7 | 23.2 | 37 (≈ 9.04 µg/mL) | 430 | – | – | –
C=CC(=O)c1ccc(CC(C)(C)C)cc1 | 69.6 µM | 5.8 | 27.5 | 43.5 | – | – | – | – | –
C/C=C(\C)C(=O)c1ccc(CCCCCCC)cc1 | > 100 µM | > 200 | > 200 | > 100 | 36 (≈ 9.3 µg/mL) | – | – | – | –
CCCCCCc1ccc(C(=O)CC)cc1 | > 100 µM | – | – | > 100 | – | – | – | – | –
C=CC(=O)c1ccc(CCCC)cc1 | 71 µM | 9.9 | 25.6 | 66 | – | – | – | – | –
CCCCCCc1ccc(NC(=O)CCC(=O)O)cc1 | > 100 µM | – | – | > 100 | – | – | – | – | –
CCCCCCc1ccc(NC(=O)C=C(C)C)cc1 | > 100 µM | > 200 | > 200 | > 100 | 37 (≈ 9.6 µg/mL) | 980 | – | – | –
C=CC(=O)[C@H]1CC[C@H](CC(C)(C)C)CC1 | 75.6 µM | 92.8 | 50.2 | 69.1 | – | – | – | – | –
C=CC(=O)Oc1ccc(CCC)cc1 | > 100 µM | 4.8 | 121 | 61 | – | – | – | – | –
CCCC(=O)Nc1cccc2c1CCCC2 | 85.3 µM | 54.7 | 101 | 69.8 | – | – | – | – | –
CCCCCCc1ccc(C(=O)CCBr)cc1 | 4.2 µM | 40.1 | 17 | 3 | 85 (≈ 25.3 µg/mL) | – | – | – | –
CCCCCCc1ccc(C(=O)CCN(CCCC)CCCC)cc1 | 6.9 µM | 5.4 | 25.5 | 4.2 | 152 (≈ 52.5 µg/mL) | – | – | – | –
C/C=C/C(=O)c1ccc(CCCCCCC)cc1 | 18.9 µM | 1.4 | 11.6 | 7.6 | 41 (≈ 10 µg/mL) | 70 | – | – | –
CCCCCCCc1ccc(C(=O)C=C(C)C)cc1 | > 100 µM | > 200 | > 200 | > 100 | 24 (≈ 6.2 µg/mL) | – | – | – | –
CCCCCCc1ccc(C(=O)CCNCCC)cc1 | 25.8 µM | 107 | 160 | 15.2 | 354 (≈ 97.5 µg/mL) | 2540 | – | – | –
C=CC(=O)Nc1ccc(CCCCCC)cc1 | 21.6 µM | 113 | 66.5 | 17.9 | 47 (≈ 10.9 µg/mL) | 8330 | – | – | –
C/C=C/C(=O)Nc1ccc(CCCCCC)cc1 | > 100 µM | > 200 | > 200 | > 100 | 42 (≈ 10.3 µg/mL) | 4320 | – | – | –
CCCCCCc1ccc(C(=O)CCN(C2CCCCC2)C2CCCCC2)cc1 | 16.5 µM | – | – | 12.7 | – | – | – | – | –
CCCCCCCc1ccc(C(=O)/C=C/c2ccccc2)cc1 | > 100 µM | > 200 | 57 | > 100 | 30 (≈ 9.19 µg/mL) | – | – | – | –
